# According to ChEMBL document CHEMBL1649165, “Activity profile in vitro of micafungin against Spanish clinical isolates of common and emerging species of yeasts and molds” (2009):
# Experiments:
# Type in all cases: functional
# Neurospora sitophila = test: Antimicrobial activity against Chrysonilia sitophila by broth microdilution method
# Method in brief: (§1)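 Clinical mould isolates, tested by broth microdilution using the AFST-EUCAST reference method for filamentous fungi. For echinocandins, the endpoint was the minimum effective concentration: the lowest drug concentration giving aberrant hyphal growth, read with an inverted microscope.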
# Candida albicans = test: Antimicrobial activity against Candida albicans by broth microdilution method
# Method in brief: (§2)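 Clinical isolates from human patients, tested by broth microdilution using the AFST-EUCAST reference procedure for fermentative yeasts. The MIC was read per that reference method.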
# Fusarium solani = test: Antimicrobial activity against Fusarium solani by broth microdilution method
# Method in brief: (§3)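 Filamentous fungus clinical isolates tested by the AFST-EUCAST reference broth microdilution method for moulds. For echinocandins, the endpoint was the minimum effective concentration: the lowest drug concentration giving aberrant hyphal growth, read with an inverted microscope.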
# Fusarium reticulatum = test: Antimicrobial activity against Fusarium reticulatum by broth microdilution method; method in brief: as §3
# Scedosporium apiospermum = test: Antimicrobial activity against Scedosporium apiospermum by broth microdilution method; method in brief: as §3
# Trichosporon ovoides = test: Antimicrobial activity against Trichosporon ovoides by broth microdilution method
# Method in brief: (§4)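 Nonfermentative yeast clinical isolates (Rhodotorula, Trichosporon) tested by broth microdilution. The EUCAST yeast recommendations were followed strictly, with one minor modification to improve growth. MIC was read as the endpoint.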
# [1] = system: Scopulariopsis brevicaulis; test: Antimicrobial activity against Scopulariopsis brevicaulis by broth microdilution method; method in brief: as §3
# Aspergillus sydowii = test: Antimicrobial activity against Aspergillus sydowii by broth microdilution method; method in brief: as §1
# Paecilomyces lilacinus = test: Antimicrobial activity against Paecilomyces lilacinus by broth microdilution method; conditions: Purpureocillium lilacinum; method in brief: as §3
# Lecythophora hoffmannii = test: Antimicrobial activity against Lecythophora hoffmannii by broth microdilution method; conditions: Coniochaeta hoffmannii; method in brief: as §3
# [Candida] inconspicua = Antimicrobial activity against Candida inconspicua by broth microdilution method; conditions: Pichia inconspicua; method in brief: as §2
# Fusarium oxysporum = test: Antimicrobial activity against Fusarium oxysporum by broth microdilution method; method in brief: as §1
# Lichtheimia corymbifera = test: Antimicrobial activity against Mycocladus corymbiferus by broth microdilution method; method in brief: as §3
# Kluyveromyces marxianus = test: Antimicrobial activity against Candida kefyr by broth microdilution method; method in brief: as §2
# Aspergillus sclerotiorum = test: Antimicrobial activity against Aspergillus sclerotiorum by broth microdilution method; method in brief: as §1
# Pichia kudriavzevii = test: Antimicrobial activity against Candida krusei by broth microdilution method; method in brief: as §2
# Aspergillus versicolor = test: Antimicrobial activity against Aspergillus versicolor by broth microdilution method; method in brief: as §1
# Torulaspora delbrueckii = test: Antimicrobial activity against Candida coliculosa by broth microdilution method; method in brief: as §2
# Lomentospora prolificans = test: Antimicrobial activity against Scedosporium prolificans by broth microdilution method; method in brief: as §3
# Pichia norvegensis = test: Antimicrobial activity against Candida norvegensis by broth microdilution method; method in brief: as §2
# Phialemonium curvatum = test: Antimicrobial activity against Phialemonium curvatum by broth microdilution method; conditions: Thyridium curvatum; method in brief: as §3
# Lewia infectoria = test: Antimicrobial activity against Alternaria infectoria by broth microdilution method; method in brief: as §1
# Papiliotrema laurentii = test: Antimicrobial activity against Cryptococcus laurentii by broth microdilution method
# Method in brief: (§5)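 Clinical isolates of nonfermentative yeasts, tested by broth microdilution following EUCAST recommendations. The only change from that method was a minor modification to improve growth.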
# [Candida] intermedia = Antimicrobial activity against Candida intermedia by broth microdilution method; conditions: Sungouiella intermedia; method in brief: as §2
# Aspergillus glaucus = test: Antimicrobial activity against Aspergillus glaucus by broth microdilution method; method in brief: as §1
# Rhizomucor = test: Antimicrobial activity against Rhizomucor spp.by broth microdilution method; method in brief: as §3
# Aureobasidium pullulans = test: Antimicrobial activity against Aureobasidium pullulans by broth microdilution method
# Aspergillus niger = test: Antimicrobial activity against Aspergillus niger by broth microdilution method; method in brief: as §1
# [Candida] zeylanoides = Antimicrobial activity against Candida zeylanoides by broth microdilution method; conditions: Dujonia zeylanoides; method in brief: as §2
# Clavispora lusitaniae = test: Antimicrobial activity against Candida lusitaniae by broth microdilution method; method in brief: as §2
# Aspergillus ochraceus = test: Antimicrobial activity against Aspergillus ochraceus by broth microdilution method; method in brief: as §1
# Geotrichum candidum = test: Antimicrobial activity against Galactomyces geotrichum by broth microdilution method
# Fennellia nivea = test: Antimicrobial activity against Aspergillus niveus by broth microdilution method; method in brief: as §1
# Magnusiomyces capitatus = test: Antimicrobial activity against Dipodascus capitatus by broth microdilution method
# Saccharomyces cerevisiae = test: Antimicrobial activity against Saccharomyces cerevisiae by broth microdilution method
# Exophiala jeanselmei = test: Antimicrobial activity against Exophiala jeanselmei by broth microdilution method
# [2] = system: Cryptococcus deneoformans; test: Antimicrobial activity against Cryptococcus neoformans var. neoformans by broth microdilution method; method in brief: as §5
# Trichosporon asahii = test: Antimicrobial activity against Trichosporon asahii by broth microdilution method; method in brief: as §4
# Scytalidium hyalinum = test: Antimicrobial activity against Scytalidium hyalinum by broth microdilution method; conditions: Neoscytalidium hyalinum; method in brief: as §3
# Naganishia albida = test: Antimicrobial activity against Cryptococcus albidus by broth microdilution method; method in brief: as §5
smiles,measurement,setting,value
C[C@@H](c1ncncc1F)[C@](O)(Cn1cncn1)c1ccc(F)cc1F [VORICONAZOLE],MIC50,Neurospora sitophila,4 µg/mL
same,MIC90,Neurospora sitophila,> 8 µg/mL
same,MIC50,Candida albicans,0.02 µg/mL
same,MIC90,Candida albicans,0.02 µg/mL
same,MIC50,Fusarium solani,> 8 µg/mL
same,MIC90,Fusarium solani,4 µg/mL
same,MIC50,Fusarium reticulatum,4 µg/mL
same,MIC90,Fusarium reticulatum,> 8 µg/mL
same,MIC50,Scedosporium apiospermum,0.5 µg/mL
same,MIC90,Scedosporium apiospermum,2 µg/mL
same,MIC50,Trichosporon ovoides,0.5 µg/mL
same,MIC90,Trichosporon ovoides,> 8 µg/mL
same,MIC50,[1],4 µg/mL
same,MIC90,[1],> 8 µg/mL
same,MIC50,Aspergillus sydowii,1 µg/mL
same,MIC90,Aspergillus sydowii,2 µg/mL
same,MIC50,Paecilomyces lilacinus,0.5 µg/mL
same,MIC90,Paecilomyces lilacinus,> 8 µg/mL
same,MIC50,Lecythophora hoffmannii,0.06 µg/mL
same,MIC90,Lecythophora hoffmannii,> 8 µg/mL
same,MIC50,[Candida] inconspicua,0.12 µg/mL
same,MIC90,[Candida] inconspicua,> 8 µg/mL
same,MIC50,Fusarium oxysporum,4 µg/mL
same,MIC90,Fusarium oxysporum,> 8 µg/mL
same,MIC50,Lichtheimia corymbifera,> 8 µg/mL
same,MIC90,Lichtheimia corymbifera,> 8 µg/mL
same,MIC50,Kluyveromyces marxianus,0.02 µg/mL
same,MIC90,Kluyveromyces marxianus,0.02 µg/mL
same,MIC50,Aspergillus sclerotiorum,0.25 µg/mL
same,MIC90,Aspergillus sclerotiorum,> 8 µg/mL
same,MIC50,Pichia kudriavzevii,0.25 µg/mL
same,MIC90,Pichia kudriavzevii,0.5 µg/mL
same,MIC50,Aspergillus versicolor,1 µg/mL
same,MIC90,Aspergillus versicolor,2 µg/mL
same,MIC50,Torulaspora delbrueckii,0.12 µg/mL
same,MIC90,Torulaspora delbrueckii,> 8 µg/mL
same,MIC50,Lomentospora prolificans,> 8 µg/mL
same,MIC90,Lomentospora prolificans,> 8 µg/mL
same,MIC50,Pichia norvegensis,0.12 µg/mL
same,MIC90,Pichia norvegensis,> 8 µg/mL
same,MIC50,Phialemonium curvatum,4 µg/mL
same,MIC90,Phialemonium curvatum,> 8 µg/mL
same,MIC50,Lewia infectoria,2 µg/mL
same,MIC90,Lewia infectoria,> 8 µg/mL
same,MIC50,Papiliotrema laurentii,0.5 µg/mL
same,MIC90,Papiliotrema laurentii,> 8 µg/mL
same,MIC50,[Candida] intermedia,0.12 µg/mL
same,MIC90,[Candida] intermedia,> 8 µg/mL
same,MIC50,Aspergillus glaucus,0.25 µg/mL
same,MIC90,Aspergillus glaucus,> 8 µg/mL
same,MIC50,Rhizomucor,> 8 µg/mL
same,MIC90,Rhizomucor,> 8 µg/mL
same,MIC50,Aureobasidium pullulans,0.06 µg/mL
same,MIC90,Aureobasidium pullulans,> 8 µg/mL
same,MIC50,Aspergillus niger,1 µg/mL
same,MIC90,Aspergillus niger,2 µg/mL
same,MIC50,[Candida] zeylanoides,0.12 µg/mL
same,MIC90,[Candida] zeylanoides,> 8 µg/mL
same,MIC50,Clavispora lusitaniae,0.02 µg/mL
same,MIC90,Clavispora lusitaniae,0.02 µg/mL
same,MIC50,Aspergillus ochraceus,0.25 µg/mL
same,MIC90,Aspergillus ochraceus,> 8 µg/mL
same,MIC50,Geotrichum candidum,0.5 µg/mL
same,MIC90,Geotrichum candidum,1 µg/mL
same,MIC50,Fennellia nivea,0.25 µg/mL
same,MIC90,Fennellia nivea,> 8 µg/mL
same,MIC50,Magnusiomyces capitatus,0.5 µg/mL
same,MIC90,Magnusiomyces capitatus,1 µg/mL
same,MIC50,Saccharomyces cerevisiae,0.06 µg/mL
same,MIC90,Saccharomyces cerevisiae,0.5 µg/mL
same,MIC50,Exophiala jeanselmei,0.06 µg/mL
same,MIC90,Exophiala jeanselmei,> 8 µg/mL
same,MIC50,[2],0.12 µg/mL
same,MIC90,[2],0.5 µg/mL
same,MIC50,Trichosporon asahii,0.25 µg/mL
same,MIC90,Trichosporon asahii,> 8 µg/mL
same,MIC50,Scytalidium hyalinum,0.06 µg/mL
same,MIC90,Scytalidium hyalinum,> 8 µg/mL
same,MIC50,Naganishia albida,0.5 µg/mL
same,MIC90,Naganishia albida,> 8 µg/mL
